Test results reported in ChEMBL document CHEMBL1147446, “Antagonists of human CCR5 receptor containing 4-(pyrazolyl)piperidine side chains. Part 3: SAR studies on the benzylpyrazole segment” (Bioorg Med Chem Lett, 2004).
pIC50: −log10 of the molar value.

Assays:
HeLa [1] = experiment: Antiviral activities in a cell culture HIV-1 infectivity inhibition assay using HeLa cells plus 50% normal human serum; format: functional
[2] = target: C-C chemokine receptor type 5 (Homo sapiens, UniProt P51681); experiment: Inhibitory concentration for displacement of [125I]-MIP-1 alpha from recombinant human CC chemokine receptor 5 (CCR5) expressed in CHO cell; format: cell-based
Chain of C-C chemokine receptor type 5 (P51681 whole entry): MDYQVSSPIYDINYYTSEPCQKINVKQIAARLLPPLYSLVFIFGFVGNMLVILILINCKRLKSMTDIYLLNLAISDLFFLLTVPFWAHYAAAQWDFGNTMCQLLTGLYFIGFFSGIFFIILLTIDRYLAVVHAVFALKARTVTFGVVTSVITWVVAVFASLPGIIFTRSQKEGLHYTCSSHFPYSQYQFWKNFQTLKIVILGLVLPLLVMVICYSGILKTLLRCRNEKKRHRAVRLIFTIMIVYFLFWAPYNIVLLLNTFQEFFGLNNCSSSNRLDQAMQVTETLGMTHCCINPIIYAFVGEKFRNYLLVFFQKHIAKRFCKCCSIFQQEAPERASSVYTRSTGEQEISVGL
Procedure, shortened: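 Competitive binding to CCR5 on CHO cell membranes, read as displacement of [125I]-labeled MIP-1α. IC50 values are means of triplicate determinations. Standard errors were normally <15% within an assay. Assay-to-assay variation was within ±2-fold, judged from a standard compound.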

HeLa [3] = experiment: Antiviral activities in a cell culture HIV-1 infectivity inhibition assay using HeLa cells; format: functional; conditions: Homo sapiens

Structure (SMILES)	IC90 (HeLa [1])	pIC50 [2]	IC90 (HeLa [3])
CC[C@H](C)[C@H](C(=O)O)N1C[C@H](CN2CCC(c3cc(Cc4ccc(O)cc4)nn3CC)CC2)[C@@H](c2cccc(F)c2)C1	11 nM	8.85	0.4 nM
CCn1nc(Cc2ccc(O)cc2)cc1C1CCN(C[C@H]2CN([C@@H](C(=O)O)C(C)C)C[C@@H]2c2cccc(F)c2)CC1	33 nM	9.22	1.2 nM
CCn1nc(Cc2ccccc2F)cc1C1CCN(C[C@H]2CN([C@@H](C(=O)O)C3CCCCC3)C[C@@H]2c2cccc(F)c2)CC1	33 nM	9.30	< 0.14 nM
CCCOc1ccc(Cc2cc(C3CCN(C[C@H]4CN([C@@H](C(=O)O)C5CCCCC5)C[C@@H]4c4cccc(F)c4)CC3)n(CC)n2)cc1	100 nM	9.15	1.2 nM
CCn1nc(Cc2ccc(OC3CC3)cc2)cc1C1CCN(C[C@H]2CN([C@@H](C(=O)O)C(C)C)C[C@@H]2c2cccc(F)c2)CC1	300 nM	9.00	1.2 nM
CC[C@@H](C)[C@H](C(=O)O)N1C[C@H](CN2CCC(c3cc(Cc4ccc(S(=O)(=O)c5ccccc5)cc4)nn3CC)CC2)[C@@H](c2cccc(F)c2)C1	33 nM	8.96	0.4 nM
CCn1nc(Cc2ccc(C(F)(F)F)cc2)cc1C1CCN(C[C@H]2CN([C@@H](C(=O)O)C(C)C)C[C@@H]2c2cccc(F)c2)CC1	100 nM	8.70	3.7 nM
CCn1nc(Cc2ccc(C#N)cc2)cc1C1CCN(C[C@H]2CN([C@@H](C(=O)O)C(C)C)C[C@@H]2c2cccc(F)c2)CC1	100 nM	8.51	1.2 nM
CCn1nc(Cc2cccnc2)cc1C1CCN(C[C@H]2CN([C@@H](C(=O)O)C3CCCCC3)C[C@@H]2c2cccc(F)c2)CC1	33 nM	8.41	0.4 nM
CCn1nc(Cc2ccc(Oc3ccccc3)cc2)cc1C1CCN(C[C@H]2CN([C@@H](C(=O)O)C3CCCCC3)C[C@@H]2c2cccc(F)c2)CC1	100 nM	9.30	1.2 nM
CCn1nc(Cc2ccc(OC)cc2)cc1C1CCN(C[C@H]2CN([C@@H](C(=O)O)C(C)(C)C)C[C@@H]2c2cccc(F)c2)CC1	33 nM	8.82	< 0.14 nM
CC[C@H](C)[C@H](C(=O)O)N1C[C@H](CN2CCC(c3cc(Cc4ccc(-c5ccccc5)cc4)nn3CC)CC2)[C@@H](c2cccc(F)c2)C1	33 nM	9.52	0.4 nM
CCn1nc(Cc2ccccc2F)cc1C1CCN(C[C@H]2CN([C@@H](C(=O)O)C(C)C)C[C@@H]2c2cccc(F)c2)CC1	> 300 nM	8.66	11 nM
CC[C@H](C)[C@H](C(=O)O)N1C[C@H](CN2CCC(c3cc(Cc4ccc5c(c4)OCO5)nn3CC)CC2)[C@@H](c2cccc(F)c2)C1	100 nM	9.30	< 0.14 nM
CCCCOc1ccc(Cc2cc(C3CCN(C[C@H]4CN([C@@H](C(=O)O)C(C)C)C[C@@H]4c4cccc(F)c4)CC3)n(CC)n2)cc1	300 nM	9.30	11 nM
CC[C@@H](C)[C@H](C(=O)O)N1C[C@H](CN2CCC(c3cc(Cc4ccc(C(F)(F)F)cc4)nn3CC)CC2)[C@@H](c2cccc(F)c2)C1	100 nM	9.30	0.4 nM
CCn1nc(CC2CCCCC2)cc1C1CCN(C[C@H]2CN([C@@H](C(=O)O)C(C)(C)C)C[C@@H]2c2cccc(F)c2)CC1	300 nM	8.96	3.7 nM
CCn1nc(Cc2ccc3c(c2)OCO3)cc1C1CCN(C[C@H]2CN([C@@H](C(=O)O)C(C)(C)C)C[C@@H]2c2cccc(F)c2)CC1	33 nM	9.15	< 0.14 nM

Structure (SMILES)	IC90 (HeLa [1])	pIC50 [2]	IC90 (HeLa [3])
CC[C@H](C)[C@H](C(=O)O)N1C[C@H](CN2CCC(c3cc(Cc4ccc(Oc5ccccc5)cc4)nn3CC)CC2)[C@@H](c2cccc(F)c2)C1	100 nM	9.40	1.2 nM
CCOc1ccc(Cc2cc(C3CCN(C[C@H]4CN([C@@H](C(=O)O)[C@H](C)CC)C[C@@H]4c4cccc(F)c4)CC3)n(CC)n2)cc1F	33 nM	9.40	< 0.14 nM
CCn1nc(Cc2ccc(OCC(F)(F)F)cc2)cc1C1CCN(C[C@H]2CN([C@@H](C(=O)O)C(C)(C)C)C[C@@H]2c2cccc(F)c2)CC1	100 nM	9.22	1.2 nM
CCn1nc(Cc2ccc(C#N)cc2)cc1C1CCN(C[C@H]2CN([C@@H](C(=O)O)C3CCCCC3)C[C@@H]2c2cccc(F)c2)CC1	11 nM	8.77	0.4 nM
CC[C@@H](C)[C@H](C(=O)O)N1C[C@H](CN2CCC(c3cc(Cc4ccc(OCC(F)(F)F)cc4)nn3CC)CC2)[C@@H](c2cccc(F)c2)C1	100 nM	9.30	3.7 nM
CC[C@H](C)[C@H](C(=O)O)N1C[C@H](CN2CCC(c3cc(Cc4ccc(C)cc4)nn3CC)CC2)[C@@H](c2cccc(F)c2)C1	11 nM	9.52	< 0.14 nM
CC[C@H](C)[C@H](C(=O)O)N1C[C@H](CN2CCC(c3cc(Cc4ccc(S(=O)(=O)c5ccccc5)cc4)nn3CC)CC2)[C@@H](c2cccc(F)c2)C1	11 nM	9.22	< 0.14 nM
CCOc1ccc(Cc2cc(C3CCN(C[C@H]4CN([C@@H](C(=O)O)[C@@H](C)CC)C[C@@H]4c4cccc(F)c4)CC3)n(CC)n2)cc1F	11 nM	9.15	< 0.14 nM
CCn1nc(Cc2ccc(S(=O)(=O)c3ccccc3)cc2)cc1C1CCN(C[C@H]2CN([C@@H](C(=O)O)C(C)C)C[C@@H]2c2cccc(F)c2)CC1	33 nM	8.89	0.4 nM
CCn1nc(Cc2cccc3ccccc23)cc1C1CCN(C[C@H]2CN([C@@H](C(=O)O)C(C)(C)C)C[C@@H]2c2cccc(F)c2)CC1	11 nM	9.70	< 0.14 nM
CCOc1ccc(Cc2cc(C3CCN(C[C@H]4CN([C@@H](C(=O)O)C(C)C)C[C@@H]4c4cccc(F)c4)CC3)n(CC)n2)cc1F	100 nM	9.40	< 0.14 nM
CC[C@H](C)[C@H](C(=O)O)N1C[C@H](CN2CCC(c3cc(Cc4ccc(OCc5ccccc5)cc4)nn3CC)CC2)[C@@H](c2cccc(F)c2)C1	300 nM	9.15	3.7 nM
CC[C@@H](C)[C@H](C(=O)O)N1C[C@H](CN2CCC(c3cc(Cc4ccc(OC(F)F)cc4)nn3CC)CC2)[C@@H](c2cccc(F)c2)C1	11 nM	9.22	< 0.14 nM
CC[C@@H](C)[C@H](C(=O)O)N1C[C@H](CN2CCC(c3cc(Cc4cc(C(F)(F)F)cc(C(F)(F)F)c4)nn3CC)CC2)[C@@H](c2cccc(F)c2)C1	> 300 nM	8.80	33 nM
CCn1nc(Cc2ccc(O)cc2)cc1C1CCN(C[C@H]2CN([C@@H](C(=O)O)C(C)(C)C)C[C@@H]2c2cccc(F)c2)CC1	11 nM	8.96	0.4 nM
CCn1nc(Cc2ccc(OC3CC3)cc2)cc1C1CCN(C[C@H]2CN([C@@H](C(=O)O)C3CCCCC3)C[C@@H]2c2cccc(F)c2)CC1	33 nM	9.70	< 0.14 nM
CCn1nc(Cc2cccc(F)c2)cc1C1CCN(C[C@H]2CN([C@@H](C(=O)O)C3CCCCC3)C[C@@H]2c2cccc(F)c2)CC1	33 nM	9.00	< 0.14 nM
